Here are results for 16 compounds from ChEMBL document CHEMBL1287728, “Potent and highly selective DP1 antagonists with 2,3,4,9-tetrahydro-1H-carbazole as pharmacophore” (Bioorg Med Chem Lett, 2010).

The target in series [1] is T1, Prostaglandin D2 receptor (Homo sapiens, UniProt Q13258).
T1 sequence (Q13258 whole entry): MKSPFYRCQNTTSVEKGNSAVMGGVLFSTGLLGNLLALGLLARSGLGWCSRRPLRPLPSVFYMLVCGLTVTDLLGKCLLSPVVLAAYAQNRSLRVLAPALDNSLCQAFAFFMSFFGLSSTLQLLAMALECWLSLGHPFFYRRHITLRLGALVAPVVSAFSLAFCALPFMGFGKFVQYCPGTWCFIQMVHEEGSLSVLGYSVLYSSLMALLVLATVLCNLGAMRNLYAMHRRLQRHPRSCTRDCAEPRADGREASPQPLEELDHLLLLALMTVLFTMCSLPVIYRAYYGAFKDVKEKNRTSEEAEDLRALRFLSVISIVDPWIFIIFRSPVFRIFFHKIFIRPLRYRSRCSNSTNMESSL
Put plainly: Antagonist activity at prostanoid DP1 receptor. The series is classed as functional.

Another series addresses T2, Thromboxane A2 receptor (Homo sapiens, UniProt P21731).
T2 sequence (P21731 whole entry): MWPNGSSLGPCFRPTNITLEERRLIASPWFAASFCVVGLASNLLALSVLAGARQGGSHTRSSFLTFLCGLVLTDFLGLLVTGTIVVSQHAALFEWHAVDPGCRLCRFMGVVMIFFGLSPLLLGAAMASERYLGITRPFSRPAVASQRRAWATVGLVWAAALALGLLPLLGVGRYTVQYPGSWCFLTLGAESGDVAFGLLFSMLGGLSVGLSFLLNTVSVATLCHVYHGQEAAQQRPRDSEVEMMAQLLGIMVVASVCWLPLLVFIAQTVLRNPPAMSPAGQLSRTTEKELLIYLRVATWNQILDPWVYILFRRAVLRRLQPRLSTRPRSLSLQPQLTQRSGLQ
The experiment in a line: Antagonist activity at prostanoid TP receptor. The series is classed as functional.

In series [2] the target is T3, Prostaglandin E2 receptor EP1 subtype (Homo sapiens, UniProt P34995).
T3 sequence (P34995 whole entry): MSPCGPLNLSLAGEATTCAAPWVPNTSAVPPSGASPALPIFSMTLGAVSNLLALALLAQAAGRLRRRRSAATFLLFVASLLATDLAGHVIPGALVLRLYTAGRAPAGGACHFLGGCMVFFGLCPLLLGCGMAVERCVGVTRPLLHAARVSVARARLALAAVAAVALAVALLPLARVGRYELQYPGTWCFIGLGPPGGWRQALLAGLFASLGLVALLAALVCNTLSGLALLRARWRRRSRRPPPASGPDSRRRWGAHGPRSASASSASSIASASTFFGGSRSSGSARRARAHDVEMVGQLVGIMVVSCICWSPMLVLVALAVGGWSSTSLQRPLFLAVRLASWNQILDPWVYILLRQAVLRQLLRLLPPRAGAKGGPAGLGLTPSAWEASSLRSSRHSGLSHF
The experiment in a line: Binding affinity to prostanoid receptor EP1 receptor.

Series [3] deals with Prostaglandin E2 receptor EP2 subtype (Homo sapiens, UniProt P43116). The experiment in a line: Binding affinity to prostanoid receptor EP2 receptor.
Prostaglandin E2 receptor EP2 subtype, sequence (P43116 whole entry): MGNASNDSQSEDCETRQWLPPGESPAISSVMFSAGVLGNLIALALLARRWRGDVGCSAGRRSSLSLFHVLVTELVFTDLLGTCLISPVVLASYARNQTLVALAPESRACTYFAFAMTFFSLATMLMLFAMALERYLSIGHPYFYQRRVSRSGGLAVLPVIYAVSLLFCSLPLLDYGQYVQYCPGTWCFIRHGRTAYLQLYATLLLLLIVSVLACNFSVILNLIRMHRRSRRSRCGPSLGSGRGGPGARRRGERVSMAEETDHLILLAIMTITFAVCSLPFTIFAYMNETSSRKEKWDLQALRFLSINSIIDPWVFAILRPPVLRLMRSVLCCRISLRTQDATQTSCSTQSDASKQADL
Series [4] deals with T4, Prostaglandin E2 receptor EP3 subtype (Homo sapiens, UniProt P43115).
T4 sequence (P43115 whole entry): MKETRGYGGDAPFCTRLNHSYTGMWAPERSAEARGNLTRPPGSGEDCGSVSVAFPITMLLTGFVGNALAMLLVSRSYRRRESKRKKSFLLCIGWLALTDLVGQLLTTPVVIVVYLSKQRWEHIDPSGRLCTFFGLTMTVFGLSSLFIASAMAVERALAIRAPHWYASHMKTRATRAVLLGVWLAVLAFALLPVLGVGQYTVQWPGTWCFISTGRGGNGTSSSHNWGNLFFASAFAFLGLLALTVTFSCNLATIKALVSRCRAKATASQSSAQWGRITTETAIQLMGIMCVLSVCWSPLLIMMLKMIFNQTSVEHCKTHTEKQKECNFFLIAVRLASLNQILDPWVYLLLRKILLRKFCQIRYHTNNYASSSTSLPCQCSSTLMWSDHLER
The experiment in a line: Binding affinity to prostanoid receptor EP3 receptor.

Series [5] has as its target Prostaglandin E2 receptor EP4 subtype (Homo sapiens, UniProt P35408). The experiment in a line: Binding affinity to prostanoid receptor EP4 receptor.
Series [6] deals with Prostaglandin F2-alpha receptor (Homo sapiens, UniProt P43088). The experiment in a line: Binding affinity to prostanoid receptor FP receptor.
Prostaglandin F2-alpha receptor, sequence (P43088 whole entry): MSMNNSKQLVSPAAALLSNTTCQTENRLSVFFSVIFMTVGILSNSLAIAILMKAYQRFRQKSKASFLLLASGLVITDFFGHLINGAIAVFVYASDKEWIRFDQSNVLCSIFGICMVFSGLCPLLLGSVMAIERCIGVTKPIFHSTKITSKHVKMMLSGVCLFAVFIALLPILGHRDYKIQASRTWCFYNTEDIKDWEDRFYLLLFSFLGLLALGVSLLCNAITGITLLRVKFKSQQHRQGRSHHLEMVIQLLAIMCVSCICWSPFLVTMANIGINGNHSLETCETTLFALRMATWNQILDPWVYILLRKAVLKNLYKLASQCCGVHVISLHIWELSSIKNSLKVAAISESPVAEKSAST
The target in the next series is Prostacyclin receptor (Homo sapiens, UniProt P43119). Put plainly: Binding affinity to prostanoid receptor IP receptor.
Prostacyclin receptor, sequence (P43119 whole entry): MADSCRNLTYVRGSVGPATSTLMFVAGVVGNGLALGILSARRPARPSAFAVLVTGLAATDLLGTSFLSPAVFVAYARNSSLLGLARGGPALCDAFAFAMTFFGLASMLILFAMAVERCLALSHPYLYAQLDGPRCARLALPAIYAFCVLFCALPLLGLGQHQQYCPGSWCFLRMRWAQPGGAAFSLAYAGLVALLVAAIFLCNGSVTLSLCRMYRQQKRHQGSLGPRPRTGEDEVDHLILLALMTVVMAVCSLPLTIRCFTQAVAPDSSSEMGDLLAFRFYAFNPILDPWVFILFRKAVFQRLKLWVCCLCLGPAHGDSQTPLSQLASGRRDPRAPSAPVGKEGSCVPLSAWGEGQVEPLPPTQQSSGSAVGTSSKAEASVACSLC
Series [7] is described as follows: Selectivity ratio of Ki for prostanoid DP1 receptor to Ki for prostanoid EP3 receptor.
Series [8] has as its target T1, Prostaglandin D2 receptor. Put plainly: Antagonist activity at prostanoid DP1 receptor in human platelet assessed as inhibition of PGD2 induced accumulation of cAMP. The class given is functional. In a few lines: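 Human platelet-rich plasma; cAMP accumulation induced by PGD₂, measured with antagonist present; IC₅₀ reported.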
For a further series, the species on record is Homo sapiens. Put plainly: Selectivity ratio of IC50 for prostanoid DP1 receptor to IC50 for TP receptor in human platelet. An outline of the steps: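 Ratio of IC₅₀ values from two human platelet-rich plasma assays: PGD₂-induced cAMP accumulation (DP1) and U46619-induced platelet aggregation (TP).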
Series [9] is described as follows: Chemical stability of compound in 0.01N HCl after 6 hrs. The series is classed as physicochemical. To be noted: read-out: Stability. An outline of the steps: (§1)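 Compound incubated in 0.01 N HCl at 37 °C; percent of compound recovered after 2 h or 6 h.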
The nature of series [10]: Chemical stability of compound in 0.01N HCl after 2 hrs. To be noted: read-out: Stability. The class given is physicochemical. An outline of the steps: as §1

The structures appear in SMILES notation.

Prostaglandin E2 receptor EP4 subtype, sequence (P35408 whole entry): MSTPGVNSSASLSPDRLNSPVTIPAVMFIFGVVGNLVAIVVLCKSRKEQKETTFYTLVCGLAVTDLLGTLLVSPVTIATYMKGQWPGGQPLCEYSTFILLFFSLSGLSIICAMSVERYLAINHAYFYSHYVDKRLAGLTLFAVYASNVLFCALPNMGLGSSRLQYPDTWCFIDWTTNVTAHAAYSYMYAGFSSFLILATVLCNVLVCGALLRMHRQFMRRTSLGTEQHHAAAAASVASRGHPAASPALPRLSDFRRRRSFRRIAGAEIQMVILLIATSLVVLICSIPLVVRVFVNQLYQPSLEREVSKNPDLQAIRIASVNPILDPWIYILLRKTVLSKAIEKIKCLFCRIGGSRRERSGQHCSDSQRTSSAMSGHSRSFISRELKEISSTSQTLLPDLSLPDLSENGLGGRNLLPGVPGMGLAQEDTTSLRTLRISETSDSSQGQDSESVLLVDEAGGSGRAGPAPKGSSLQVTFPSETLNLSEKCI

One may read the Ki as a dissociation constant, usually derived from enzyme kinetics or from competition with a known ligand. In the case of `CS(=O)(=O)c1cc(F)cc2c3c(n([C@@H](CF)c4ccc(Cl)cc4)c12)[C@@H](CC(=O)O)CCC3`, the values for the Ki (in series [1]; at Thromboxane A2 receptor) were 0.39 nM and 138 nM, respectively.
Consider `C[C@@H](c1ccccc1)n1c2c(c3cc(F)cc(S(C)(=O)=O)c31)CCC[C@@H]2CC(=O)O`, for which the Ki in series [1] was determined as 0.36 nM; on Thromboxane A2 receptor, 362 nM.
Take `C[C@@H](c1ccc(Br)cc1)n1c2c(c3cc(F)cc(S(C)(=O)=O)c31)CCC[C@@H]2CC(=O)O`: the Ki in series [1] was 0.38 nM; at Thromboxane A2 receptor, 106 nM.
For the compound `C[C@@H](c1ccc(Cl)cc1F)n1c2c(c3cc(F)cc(S(C)(=O)=O)c31)CCC[C@@H]2CC(=O)O`, the Ki in series [1] was determined as 0.41 nM; at Thromboxane A2 receptor it was 270 nM.
As to `CS(=O)(=O)c1cc(F)cc2c3c(n([C@H](c4ccc(Cl)cc4)C(F)F)c12)[C@@H](CC(=O)O)CCC3`, the inhibitory constant (Ki) in [1] is 0.36 nM; on Thromboxane A2 receptor, 130 nM.
On to `C[C@@H](c1cccc(Cl)c1)n1c2c(c3cc(F)cc(S(C)(=O)=O)c31)CCC[C@@H]2CC(=O)O`, for which the figures for the Ki (in series [1]; on Thromboxane A2 receptor) were 0.31 nM and 292 nM, respectively.
In the same order, the values of `C[C@@H](c1ccc(S(C)(=O)=O)cc1)n1c2c(c3cc(F)cc(S(C)(=O)=O)c31)CCC[C@@H]2CC(=O)O` are 16.5 nM and 1480 nM.
Take `CS(=O)(=O)c1cc(F)cc2c3c(n(Cc4ccc(Cl)cc4)c12)C(CC(=O)O)CCC3` (racemic): the Ki in series [1] came to 0.89 nM; at Thromboxane A2 receptor, 2.51 nM.
Take `C[C@@H](c1ccc(Cl)c(F)c1)n1c2c(c3cc(F)cc(S(C)(=O)=O)c31)CCC[C@@H]2CC(=O)O`: the results for the Ki (in series [1]; on Thromboxane A2 receptor) were 0.38 nM and 200 nM, respectively.
What is called IC50 is the concentration needed to halve the response being measured. Take `C[C@@H](c1ccc(C(F)(F)F)cc1)n1c2c(c3cc(F)cc(S(C)(=O)=O)c31)CCC[C@@H]2CC(=O)O`: the Ki in [1] stood at 0.43 nM; at Thromboxane A2 receptor, 338 nM; in [2], 4590 nM; in [3], 2270 nM; in series [4] it was 830 nM; in [5], 6610 nM. In addition, the Ki was 4320 nM in series [6] and 15500 nM at Prostacyclin receptor. For the same compound, the Ratio in series [7] stood at 1900; in the series filed under Homo sapiens, 7760. Also, the IC50 in [8] is 2.5 nM. For the same compound, in series [9], the remaining at 6 h is 99.6%.
Turning to `C[C@@H](c1ccc(Cl)c(Cl)c1)n1c2c(c3cc(F)cc(S(C)(=O)=O)c31)CCC[C@@H]2CC(=O)O`, the Ki is 0.33 nM in series [1] and 112 nM at Thromboxane A2 receptor.
The like results for `C[C@@H](c1ccc(C#N)cc1)n1c2c(c3cc(F)cc(S(C)(=O)=O)c31)CCC[C@@H]2CC(=O)O` were, in that order, 0.51 nM and 93 nM.
In turn, `CC(c1ccc(Cl)cc1)n1c2c(c3cc(F)cc(S(C)(=O)=O)c31)CCCC2CC(=O)O` (single isomer, unassigned; slow-eluting) registered a Ki in series [1] of 1.3 nM.
For `C[C@@H](c1ccc(F)cc1)n1c2c(c3cc(F)cc(S(C)(=O)=O)c31)CCC[C@@H]2CC(=O)O`, the inhibition constant (Ki) in series [1] amounted to 0.33 nM; at Thromboxane A2 receptor it was 100 nM.
Take `C[C@@H](c1ccc(Cl)cc1)n1c2c(c3cc(F)cc(S(C)(=O)=O)c31)CCC[C@@H]2CC(=O)O`: the Ki in [1] was found to be 0.75 nM; on Thromboxane A2 receptor it was 184 nM. Further, in [10], the remaining at 2 h was 79%.
In series [1], `CC(c1ccc(Cl)cc1)n1c2c(c3cc(F)cc(S(C)(=O)=O)c31)CCCC2CC(=O)O` (single isomer, unassigned; fast eluting) had a Ki of 12 nM.
